From PubChem BioAssay
Wnt bcat act: Wnt/beta-catenin pathway activators, primary screen, cell-based, plate reader, single point; Wnt/beta-catenin reporter cell assay, activator; activation, % at 9.35 µM; 300,000 compounds, 1.2% hits; AID 743398, 2014; in the data active = activation above about 30%, passing the limit was not always enough; inconclusive = no clear call, values can overlap the other calls;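 also: 0% = neutral control wells and 100% = positive control wells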
Cneo AK release: Cryptococcus neoformans cell lysis inducers, primary screen, AK release luminescence, single concentration; C. neoformans lysis, adenylate kinase release luminescence, 4 h; normalised: neutral wells 0, clomiphene wells 100; lysis activity, % at 15 µM; 360,000 compounds, 0.2% hits; AID 651654, 2012;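 active = mean lysis activity across replicates of at least 80%, whatever share of replicates individually reach that level; inactive = mean lysis activity below 80%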
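Assay system: C. neoformans cells. Amount: yeast cell density of 5 × 10^6 cells/mL. Technique: AK luminescence. Buffer or medium: YPD. Times: static 4 h at 37 °C with compound, 1 h detection. Dosing: single-point compound dose. Read-out: lysis from increased AK signal.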
PGC1a acetyl inh: inhibitors of PGC1a acetylation signal, primary screen, cell-based, U2OS, AlphaScreen, inhibitor mode. AlphaScreen anti-acetyl-lysine; with virally co-expressed GCN5 acetyltransferase. inhibition, % at 15.6 µM. 350,000 compounds, 0.17% hits. AID 651687, 2012;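 active = every replicate shows inhibition of at least 40%; inconclusive = mean inhibition at least 40% but some replicate below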;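 also: 0% = neutral control wells and 100% = positive control wells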
MITF act: activators of MITF-driven TRPM1 promoter reporter, primary screen, cell-based, SK-MEL-5, luciferase, single point; SK-MEL-5 TRPM1-promoter luciferase, 24 h; % of positive control, neutral wells = 0; activation, % at 12.5 µM; 300,000 compounds, 0.75% hits; AID 588334, 2011;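 active = mean activation of at least 80% with every replicate also reaching 80%; inconclusive = mean reaches 80% but some replicate falls short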;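 also: 0% = neutral control wells and 100% = parthenolide positive control wells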
* marks the source's active call; other numbers are inactive results; ? = inconclusive; / = not tested or not shown. This is a sample that favours compounds with a hit; in the whole collection about 1.5% have one here.

SMILES | Wnt bcat act | Cneo AK release | PGC1a acetyl inh | MITF act
O=C(CN(C(=O)c1cc2c(s1)CCC2)C1CCCC1)NCc1cccs1 | 50* | 1 | -3 | -5
Cc1ccc(NC(=O)CCC(=O)NNC(=O)C(C)(C)C)c(C)c1 | 40* | / | / | 6
O=C(COC(=O)C12CC3CC(CC(O)(C3)C1)C2)Nc1ccc(Br)cc1F | ? | -2 | / | 129*
CO[C@@H]1CC[C@@H]2CCOc3c(C#N)cccc3C(=O)N(C)C[C@H](c3ccccc3)CC(=O)N(C)C[C@@H]1O2 | / | 83* | 8 | /
CO[C@H]1CC[C@@H]2CCN(C)C(=O)CC3(CCCCC3)CN(C)C(=O)c3cccc(C#N)c3OC[C@H]1O2 | / | 1 | / | /
O=C(c1cc(-c2ccc(Cl)cc2Cl)on1)N1CCCCCC1 | 33* | -6 | -10 | 42
Cc1noc(C)c1S(=O)(=O)Nc1ccc2c(c1)CC(=O)N([C@@H](C)CO)C[C@@H](C)[C@H](CN(C)C(=O)Nc1ccccc1)O2 | / | / | 2 | /
COc1ccc2cc(C(=O)N3CCN(C)CC3)[nH]c2c1 | 17 | 7 | -2 | 44
Cn1cccc1C(=O)OCC(=O)c1c[nH]c2ccccc12 | -2 | / | / | 112*
Cc1ccc(C(=O)NCCCc2ccccc2)s1 | 53* | 1 | -16 | 87*
Cc1n[nH]c(=O)nc1N/N=C/c1ccco1 | 49* | 0 | -7 | 17
COc1ccc2cc(-c3nc4ccccc4n3C)c(=O)oc2c1 | 13 | -1 | 5 | 90*
Cc1cc(NC2CCCC2)n2nc(C)c(-c3ccccc3)c2n1 | 6 | 0 | -20 | 100*
C[C@@H]1CN([C@H](C)CO)C(=O)c2cc(C#Cc3cccc(F)c3)cnc2O[C@@H]1CN(C)Cc1ccccn1 | / | 0 | -2 | /
CCN(CC(=O)Nc1ccc2c(c1)OCCO2)C(=O)c1ccc(Cl)cc1Cl | 25 | / | / | 109*
O=C(CSc1ncccn1)N1CCCc2ccccc21 | 0 | / | -2 | 2
Cc1ccnc(SCc2cc(=O)c(OC(=O)c3ccc(Br)o3)co2)n1 | 51* | / | / | 0
CNC(=O)C[C@@H]1CC[C@@H]2[C@H](COc3ccc(NC(=O)NCc4ccccc4)cc3C(=O)N2C)O1 | / | -1 | -5 | /
N/C(=N\OC(=O)c1ccc(F)cc1)c1cccc([N+](=O)[O-])c1 | 16 | -18 | 13 | 87*
O=C(Oc1ccccc1N1CCOCC1)c1sccc1Br | 45* | / | 1 | /
CCS(CC)=NS(=O)(=O)c1ccc(NC(C)=O)cc1 | -1 | 123* | 5 | /
O=c1c2ccccc2oc2c1oc1ccccc12 | 25 | 2 | 15 | 103*
O=C(Oc1c(CN2CCOCC2)cc(Cl)c2cccnc12)c1ccccc1Br | -20 | 2 | 17 | -68
CN(C)CC(=O)Nc1ccc2c(c1)[C@@H]1C[C@H](CC(=O)N(C)C)O[C@@H](CO)[C@@H]1O2 | / | 2 | -2 | /
Cc1ccccc1NC(=O)CNC(=O)c1ccc(C(F)(F)F)cc1 | -1 | / | / | 5
SMILES | Wnt bcat act | Cneo AK release | PGC1a acetyl inh | MITF act
COc1ccc(-c2noc(-c3ccoc3C)n2)cc1 | 12 | / | -24 | 58
Cc1ccc(OCC(=O)Nc2ccc3c(c2)OCO3)c(C)c1 | 13 | / | / | 89*
O=C(NCC[C@H]1CC[C@H](NS(=O)(=O)c2cccc(F)c2)[C@H](CO)O1)c1cnccn1 | / | -1 | -1 | /
COc1ccc2c3c([nH]c2c1)[C@@H](CO)N(C)CC31CCN(C(=O)NC(C)C)CC1 | / | / | 9 | /
CNC(=O)C[C@@H]1CC[C@H]2[C@H](COc3ccc(NC(=O)Nc4cc(C)cc(C)c4)cc3C(=O)N2C)O1 | / | -1 | -1 | /
Cn1cccc1C(=O)C(=O)Nc1ccc(F)c(F)c1 | -1 | -6 | -13 | 103*
C[C@@H]1CN([C@@H](C)CO)C(=O)Cc2cc(NC(=O)CCCN(C)C)ccc2O[C@H]1CN(C)C | / | 1 | 2 | /
C[C@H](CO)N1C[C@H](C)[C@@H](CN(C)CC2CCOCC2)Oc2cc(C#CC3CC3)ccc2S1(=O)=O | / | -4 | -4 | /
CC(=O)NNc1nc(-c2ccccc2)cs1 | 2 | / | -5 | -9
O=C(Nc1ccc2c(c1)OCCO2)c1ccccc1F | 5 | -3 | -5 | /
Cc1noc(C)c1NC(=O)N(C)C[C@H]1OCCCC[C@H](C)Oc2ccc(NC(=O)NC(C)C)cc2C(=O)N([C@@H](C)CO)C[C@@H]1C | / | 90* | -1 | /
